This is a sample that favours compounds with a hit; in the whole collection about 1.8% have one here.
SIAE inh = blocks human sialic acid acetylesterase. inhibition, % at 9.66 µM. SIAE FP-Rh probe binding, fluorescence polarization. 0.69% of 370,000 active;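 active = inhibition above a cutoff: mean of compounds within the control limits plus 3 SD of those, cut at about 17% in these data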
Target sequence (Q9HAT2 whole entry, looked up): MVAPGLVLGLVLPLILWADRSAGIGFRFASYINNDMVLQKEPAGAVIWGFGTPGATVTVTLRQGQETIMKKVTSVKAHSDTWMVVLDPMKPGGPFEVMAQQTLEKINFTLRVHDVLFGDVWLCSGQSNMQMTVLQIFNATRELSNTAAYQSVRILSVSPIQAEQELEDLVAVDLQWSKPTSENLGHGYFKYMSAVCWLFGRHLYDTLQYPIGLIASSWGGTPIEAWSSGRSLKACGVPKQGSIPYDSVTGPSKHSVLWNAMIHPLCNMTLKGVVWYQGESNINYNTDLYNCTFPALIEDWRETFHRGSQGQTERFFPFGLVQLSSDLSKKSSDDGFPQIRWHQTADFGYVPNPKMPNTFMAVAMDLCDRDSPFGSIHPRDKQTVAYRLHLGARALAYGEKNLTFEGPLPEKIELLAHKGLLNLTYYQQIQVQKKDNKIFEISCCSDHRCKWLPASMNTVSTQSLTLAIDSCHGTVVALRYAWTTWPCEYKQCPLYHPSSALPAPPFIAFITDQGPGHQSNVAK
Fam108B counter = counter-screen for RBBP9 inhibitors: inhibitors of mouse Fam108B; recombinant Fam108B, FP-Rh probe fluorescence polarization; inhibition, % at 9.51 µM; 0.33% of 300,000 active; AID 1947;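 active = inhibition above the screen mean inhibition plus 3 SD, computed separately per campaign, cut at about 18% in these data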;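 note: inhibitors lower polarization as less probe binds the enzyme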
TCR-CD3 inh = human TCR-CD3 binding inhibition. TAMRA-labeled TCR probe fluorescence, biochemical. inhibition, % at 9.4 µM. 0.37% of 360,000 active;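 note: recombinant mutant TCR 2C K166C tagged with TAMRA read by polarization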
PME-1 primary = blocks human protein phosphatase methylesterase 1; Q9Y570; recombinant PME-1, FP-Rh probe fluorescence polarization; inhibition, % at 5.9 µM; 0.53% of 320,000 active; AID 2130;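 active = inhibition above the campaign mean of all compounds plus 3 SD, cut at about 26% in these data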;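 note: competitive labeling of PME-1 active site by serine hydrolase directed probe; inhibitors block probe labeling so polarization falls and inhibition rises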
HTRA1 inhibitor = blocks human HTRA1 serine peptidase | 0.5% of 340,000 active | inhibition, % at 5.96 µM | recombinant HTRA1, FP-rhodamine activity-based probe, fluorescence polarization; in the data active = inhibition above about 36%
ABHD4 inh = ABHD4 (mouse) inhibition, primary FP screen; purified mABHD4, FP-Rh probe fluorescence polarization; inhibition, % at 8.92 µM; 0.54% of 370,000 active;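 active = inhibition exceeding the mean over every tested compound plus 3 SD, cut at about 30% in these data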
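Assay system: Wild-type mouse ABHD4 protein | Medium: HEPES pH 7.0 buffer, 150 mM NaCl, 0.01% Pluronic F-127 | Incubation: Enzyme–compound pre-incubation 45 min, then probe 60 min, both 25 °C | Technique: Fluorescence polarization with parallel and perpendicular emission, 525/598 nm | Evaluation: % inhibition of FP-Rh probe binding versus controls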
BSA probe FL = interferes with TAMRA-BSA probe, flagging TCR-CD3 hits; shares compounds with TCR-CD3 inh; TAMRA-labeled BSA probe fluorescence counterscreen; inhibition, % at 9.4 µM; 10% of 1,200 active; AID 652035; in the data active = inhibition above about 23%
TCR-CD3 conf = confirmation of human TCR-CD3 interaction inhibitors; shares compounds with TCR-CD3 inh; TAMRA-labeled TCR probe fluorescence binding assay; inhibition, % at 9.4 µM; 48% of 1,200 active; AID 652036
A number is an active result. Cut-off read from the data, not from the text of the source, unless noted: active = inhibition above about 19%; inactive = the rest.

What do the screens show for `COc1ccccc1OCC(=O)NNC(=O)CCCC(=O)NNC(=O)COc1ccccc1OC`?
SIAE inh: inactive; Fam108B counter: inactive; TCR-CD3 inh: 25.6; PME-1 primary: inactive; HTRA1 inhibitor: inactive; ABHD4 inh: inactive; BSA probe FL: inactive; TCR-CD3 conf: inactive

How did CCCCn1c(N)c(N(CCOC)C(=O)c2cc(-c3ccco3)nc3ccccc23)c(=O)[nH]c1=O do in these assays?
SIAE inh: inactive; Fam108B counter: inactive; TCR-CD3 inh: 21.8; PME-1 primary: inactive; HTRA1 inhibitor: inactive; ABHD4 inh: inactive; BSA probe FL: inactive; TCR-CD3 conf: inactive

What do the screens show for `COc1ccc(N2CC(C(=O)N/N=C/c3cc([N+](=O)[O-])ccc3O)CC2=O)cc1` (configuration not stated)?
SIAE inh: inactive; Fam108B counter: inactive; TCR-CD3 inh: 25.5; PME-1 primary: inactive; HTRA1 inhibitor: inactive; ABHD4 inh: inactive; BSA probe FL: inactive; TCR-CD3 conf: inactive

How did CC1=NN(c2ccccc2)C(=O)C1N=Nc1ccccc1 (configuration not stated) do in these assays?
SIAE inh: inactive; Fam108B counter: inactive; TCR-CD3 inh: inactive; PME-1 primary: inactive; HTRA1 inhibitor: inactive; ABHD4 inh: inactive

Results for CC[C@H](CCCc1ccc(OC)cc1)CCC(=O)N(c1ccccc1)c1ccccc1 ?
SIAE inh: inactive; ABHD4 inh: inactive

Results for CC1CCc2c(C(=O)OCC(=O)Nc3cccc(S(=O)(=O)N4CCCCCC4)c3)csc2C1 (configuration not stated) ?
SIAE inh: inactive; Fam108B counter: inactive; TCR-CD3 inh: 32.1; PME-1 primary: inactive; HTRA1 inhibitor: inactive; ABHD4 inh: inactive; BSA probe FL: inactive; TCR-CD3 conf: inactive

How did Cc1ccc(-c2nc3c(C)cc(Br)cn3c2Cc2ccsc2)cc1 do in these assays?
SIAE inh: inactive; TCR-CD3 inh: 23.0; ABHD4 inh: inactive; BSA probe FL: inactive; TCR-CD3 conf: inactive

Results for COc1ccccc1/C=C1\SC(=S)N(CCC(=O)NNC(=O)c2ccccc2OC)C1=O ?
SIAE inh: inactive; Fam108B counter: inactive; TCR-CD3 inh: 27.8; PME-1 primary: inactive; HTRA1 inhibitor: inactive; ABHD4 inh: inactive; BSA probe FL: inactive; TCR-CD3 conf: inactive

How did CC1=NN(C(=O)c2ccccc2)C(O)(c2ccc(Br)cc2)C1 (configuration not stated) do in these assays?
SIAE inh: inactive; Fam108B counter: inactive; TCR-CD3 inh: 24.0; PME-1 primary: inactive; HTRA1 inhibitor: inactive; ABHD4 inh: inactive; BSA probe FL: inactive; TCR-CD3 conf: 24.9

Results for O=C(CNC(=O)/C=C/c1ccco1)N=Nc1c(O)[nH]c2ccccc12 ?
SIAE inh: inactive; Fam108B counter: inactive; TCR-CD3 inh: 29.3; PME-1 primary: inactive; HTRA1 inhibitor: inactive; ABHD4 inh: inactive; BSA probe FL: inactive; TCR-CD3 conf: 43.1

How did COc1ccc(/C=N/NC(=O)c2cnccn2)cc1O do in these assays?
SIAE inh: inactive; Fam108B counter: inactive; TCR-CD3 inh: inactive; PME-1 primary: inactive; HTRA1 inhibitor: inactive; ABHD4 inh: inactive

Results for O=C(Nc1cccc(C(F)(F)F)c1)OCCCN1CCC2(CCC(c3ccccc3)CC2)C1=O (configuration not stated) ?
SIAE inh: inactive; ABHD4 inh: inactive

What do the screens show for `CSCCC(C(=O)Nc1c(C)cccc1C)N1CCN(C/C=C/c2ccccc2)CC1` (configuration not stated)?
SIAE inh: inactive; TCR-CD3 inh: inactive; ABHD4 inh: inactive

How did CC1=C(C(=O)N(C(C)C)C(C)C)CC(CC(=O)NCc2ccco2)C(=O)N1Cc1ccccc1 (configuration not stated) do in these assays?
SIAE inh: inactive; TCR-CD3 inh: inactive; ABHD4 inh: inactive

Results for O=C(CCCCCNC(=O)N1CCn2c1nc1ccccc12)NCc1ccccc1Cl ?
SIAE inh: inactive; Fam108B counter: inactive; TCR-CD3 inh: inactive; PME-1 primary: inactive; HTRA1 inhibitor: inactive; ABHD4 inh: inactive

Results for COc1ccc(CN2CN3Cc4cc(F)ccc4C3CS2(=O)=O)cc1 (configuration not stated) ?
SIAE inh: inactive; ABHD4 inh: inactive

What do the screens show for `Cc1ccccc1C(=O)OCC(=O)Nc1cccc(S(=O)(=O)N2CCCCC2)c1`?
SIAE inh: inactive; TCR-CD3 inh: inactive; HTRA1 inhibitor: inactive; ABHD4 inh: inactive

Screening data as filed in PubChem BioAssay.
